Source: PMC5567870 (Journal of natural products, 2017)

What was measured:
[1] = biological target: Gα protein (Homo sapiens, UniProt P09471); test: Differential scanning fluorimetry; type: binding; details: DSF, data not shown
[2] = tested on: RGS17ΔN–Gαo interaction in HEK293T cells; test: Confocal localization of GFP-RGS17ΔN cotransfected with hGαo; type: cell-based; details: 100 µM, imaging time course
[3] = biological target: T1, RGS17ΔN–Gαo interaction in HEK293T cells (Homo sapiens, UniProt Q9UGC6); test: as above; type: cell-based; details: for delocalization of RGS17ΔN from the cell membrane: 100 µM; for delocalization of RGS17ΔN from the cell membrane, GFP signal quantification: 10 µM, longer time course
T1 sequence (Q9UGC6 61-210): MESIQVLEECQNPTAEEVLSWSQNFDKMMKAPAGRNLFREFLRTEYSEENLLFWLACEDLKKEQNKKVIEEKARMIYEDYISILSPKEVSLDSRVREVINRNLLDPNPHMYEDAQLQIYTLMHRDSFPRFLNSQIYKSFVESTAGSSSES

[4] = biological target: T2, RGS17 (Homo sapiens, UniProt Q9UGC6); test: Isothermal titration calorimetry; type: binding; details: for change in enthalpy ΔH / entropic change TΔS / protein:ligand binding stoichiometry / ΔG binding: ITC
T2 sequence (Q9UGC6 72-206 limits assumed): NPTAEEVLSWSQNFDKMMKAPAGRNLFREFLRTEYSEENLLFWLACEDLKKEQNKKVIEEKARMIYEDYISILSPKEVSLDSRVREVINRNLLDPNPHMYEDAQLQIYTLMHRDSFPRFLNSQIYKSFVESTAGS

[5] = biological target: T2, RGS17; test: Differential scanning fluorimetry; type: binding; details: DSF
[6] = tested on: A549 lung tumor cells; test: Growth of A549 lung tumor cells; type: cell-based; details: up to 1 µM, 6 days in culture, relative to DMSO control
How it was run: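 Subconfluent A549 cells were trypsinized, counted and plated at 1000 per well in 24-well plates, then left to attach overnight. Triplicate wells received test compound or matched DMSO (≤0.2% final). Confluence was imaged every 2 h for 6 days, with images checked to exclude morphology effects. Change in confluence was expressed relative to DMSO and plotted against concentration. IC50 was solved by linear regression at 0.5 relative growth.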

[7] = tested on: CREB phosphorylation; test: CREB phosphorylation upon stimulation with forskolin; type: cell-based; details: compared to DMSO-treated controls, data not shown
[8] = biological target: T3, RGS17ΔN (1ZV4 construct) (Homo sapiens, UniProt Q9UGC6); test: Covalent modification of RGS17 by ESI-TOFMS; type: binding; details: ESITOFMS, 5:1 test compound to RGS17, 72 h
T3 sequence (Q9UGC6 72-206): T2 sequence (Q9UGC6 72-206 limits assumed)
How it was run: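 Protein: RGS17ΔN (1ZV4 construct) at 20 µM in 25 mM HEPES, 100 mM NaCl, 5% DMSO, pH 8. Incubated at 4 °C for 72 h with or without 100 µM test compound. Dialysed 24 h at 4 °C against 25 mM NH4HCO3 and 100 µM NaCl to remove noncovalent compound, with a second dialysis for some compounds. Analysed by direct-infusion positive-mode ESI-TOF with spectral deconvolution.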

[9] = Solubility in aqueous buffer for ITC; type: physicochemical; details: at the high concentration needed for the ITC experiment
[10] = tested on: PC3E cells; test: Prostate tumor cell growth, PC3E; type: cell-based; details: for inhibition of PC3E cell growth: dose-response; for sensitization of PC3E cells by overexpression of RGS17: transient transfection, data not shown
[11] = tested on: RWPE-1 cells; test: Prostate cell growth, RWPE-1; type: cell-based; details: immortalized epithelial, normal cells
[12] = tested on: TEM4-18 cells; test: Prostate tumor cell growth, TEM4-18; type: cell-based; details: dose-response
[13] = biological target: T4, RGS17–Gαo interaction in HEK293T cells (Homo sapiens, UniProt Q9UGC6); test: Confocal localization of GFP full-length RGS17 cotransfected with Gαo; type: cell-based; details: 100 µM, 10 min
T4 sequence (Q9UGC6 1-210): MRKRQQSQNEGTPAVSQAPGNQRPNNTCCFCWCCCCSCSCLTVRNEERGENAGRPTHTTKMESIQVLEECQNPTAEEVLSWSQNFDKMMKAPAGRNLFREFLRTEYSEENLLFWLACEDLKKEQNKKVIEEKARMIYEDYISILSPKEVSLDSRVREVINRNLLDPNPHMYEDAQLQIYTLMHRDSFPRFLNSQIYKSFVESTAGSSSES
How it was run: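 HEK293T cells were plated at 25 000 per well on poly-D-lysine-coated glass-bottom plates and held overnight at 37 °C, 5% CO2. They were cotransfected with hGαo (pcDNA 3.1(+)) and pAcGFP-RGS17FL using Lipofectamine 2000. At 24 h the medium was replaced with serum-free, phenol-red-free DMEM. Test compound was added at 2× in that medium to give 1× final (0.07–0.8% DMSO). Live cells were imaged by confocal microscopy.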

Chain of Gα protein (P09471 whole entry): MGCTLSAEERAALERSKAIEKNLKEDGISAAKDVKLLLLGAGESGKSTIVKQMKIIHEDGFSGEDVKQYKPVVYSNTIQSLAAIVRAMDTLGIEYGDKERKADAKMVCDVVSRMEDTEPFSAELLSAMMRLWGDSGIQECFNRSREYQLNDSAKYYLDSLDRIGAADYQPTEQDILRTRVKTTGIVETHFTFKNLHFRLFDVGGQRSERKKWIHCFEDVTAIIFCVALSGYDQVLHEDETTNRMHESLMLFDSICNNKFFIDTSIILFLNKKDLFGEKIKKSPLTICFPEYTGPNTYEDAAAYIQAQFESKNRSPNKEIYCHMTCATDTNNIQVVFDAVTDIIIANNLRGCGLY

## CC(C)=CCC[C@]1(C)C=Cc2c(O)c3c(c(CC=C(C)C)c2O1)O[C@]12C(=C[C@@H]4C[C@H]1C(C)(C)O[C@@]2(C/C=C(/C)C(=O)O)C4=O)C3=O [compound 3, (−)-gambogic acid]
[1]
  shift in Tm for the G protein: drastic negative shift

## Cc1ccc(-n2sc(=O)n(Cc3ccc(F)cc3)c2=O)cc1 [CCG-50014, reference compound]
[2]
  gross morphological changes indicative of cytotoxicity: significant cell shrinkage
[3]
  delocalization of RGS17ΔN from the cell membrane: did not result in RGS17ΔN delocalization from the membrane

## O=c1c(-c2cc(O)c(O)c(O)c2)coc2cc(O)c(O)c(O)c12 [compound 4, irigenol]
[4]
  change in enthalpy ΔH: -2.158 kcal/mol
  entropic change TΔS: 6.2313 kcal/mol
  protein:ligand binding stoichiometry: 0.33
  ΔG binding: -8.389 kcal/mol
[5]
  melting temperature (Tm) shift for RGS17: only minor melting temperature (Tm) shifts
[6]
  inhibition of A549 cell growth: did not demonstrate any level of growth inhibition
[7]
  reduction of CREB phosphorylation: trended toward the proposed mechanism
[8]
  covalent adduct formation with RGS17: could not be detected
[2]
  gross morphological changes indicative of cytotoxicity: lack of gross morphological changes
[3]
  delocalization of RGS17ΔN from the cell membrane, GFP signal quantification: demonstrated the same trend
  delocalization of RGS17ΔN from the cell membrane: disrupt RGS17–Gα interaction

## CC1=C(O)C(=O)C=C2C1=CC=C1[C@@]2(C)CC[C@@]2(C)[C@@H]3C[C@](C)(C(=O)O)CC[C@]3(C)CC[C@]12C [compound 2, celastrol]
[9]
  solubility in aqueous buffer: not soluble
[5]
  melting temperature (Tm) shift for RGS17: only minor melting temperature (Tm) shifts
[6]
  inhibition of A549 cell growth: sub-micromolar inhibition
[8]
  covalent adduct formation with RGS17: both singly and doubly adducted species
[2]
  gross morphological changes indicative of cytotoxicity: lack of gross morphological changes
[3]
  delocalization of RGS17ΔN from the cell membrane, GFP signal quantification: loss of this enrichment at T = final
  delocalization of RGS17ΔN from the cell membrane: disrupt RGS17–Gα interaction
[10]
  inhibition of PC3E cell growth: inhibited the growth
  sensitization of PC3E cells by overexpression of RGS17: did not result in a sensitization
[11]
  growth arrest of RWPE-1 cells: caused growth arrest
[12]
  inhibition of TEM4-18 cell growth: inhibited the growth

## C[n+]1cc2c3c(ccc2c2ccc4cc5c(cc4c21)OCO5)OCO3 [compound 1, sanguinarine]
[13]
  localization of GFP full-length RGS17: remained at the membrane
[4]
  Kd: 1000 nM
  change in enthalpy ΔH: -0.148 kcal/mol
  entropic change TΔS: 8.0202 kcal/mol
  protein:ligand binding stoichiometry: 0.82
  ΔG binding: -8.168 kcal/mol
[5]
  melting temperature (Tm) shift for RGS17: only minor melting temperature (Tm) shifts
[6]
  inhibition of A549 cell growth: sub-micromolar inhibition
[7]
  reduction of CREB phosphorylation: trended toward the proposed mechanism
[8]
  covalent adduct formation with RGS17: could not be detected
[2]
  gross morphological changes indicative of cytotoxicity: lack of gross morphological changes
[3]
  delocalization of RGS17ΔN from the cell membrane, GFP signal quantification: loss of this enrichment at T = final
  delocalization of RGS17ΔN from the cell membrane: disrupt RGS17–Gα interaction
[10]
  inhibition of PC3E cell growth: inhibited the growth
  sensitization of PC3E cells by overexpression of RGS17: did not result in a sensitization
[11]
  growth arrest of RWPE-1 cells: caused growth arrest
[12]
  inhibition of TEM4-18 cell growth: inhibited the growth
